# Results of several laboratories.
# HDAC8: Histone deacetylase 8 (HDAC8, Homo sapiens, UniProt Q9BY41)
# HTR1D: 5-hydroxytryptamine receptor 1D (HTR1D, Homo sapiens, UniProt P28221)
# ALOX5: Polyunsaturated fatty acid 5-lipoxygenase (ALOX5, Homo sapiens, UniProt P09917)
# OPRM1: Mu-type opioid receptor (OPRM1, Homo sapiens, UniProt P35372)
# TACR2: Substance-K receptor (TACR2, Homo sapiens, UniProt P21452)
SMILES,target,test,test system,setting,inhibition [%]
CC1(C)CC[C@]2(C)CC[C@]3(C)[C@H]4CC=C5[C@@H](CC[C@H](O)C5(C)C)[C@]4(C)CC[C@@]3(C)[C@@H]2C1,HDAC8,"enzyme activity, inhibitor",,10 µM,44.8
COc1cc2c3c(c1OC)-c1cc4c(cc1CC3N(C)CC2c1ccccc1)OCO4 (stereo not shown),HTR1D,"ligand displacement, radioligand",,10 µM,< 50
CCN1CCN(Cc2ccc(NC(=O)c3ccc(C)c(/C=C/c4cnc5[nH]ccc5c4OC)c3)cc2C(F)(F)F)CC1,"Mitogen-activated protein kinase kinase kinase 4 (MAP3K4, Homo sapiens, UniProt Q9Y6R4)","target engagement in cells, inhibitor, chemoproteomics",A-375,50 nM,-0.65
CCn1ccc(=S)c(O)c1C,ALOX5,"enzyme activity, inhibitor, fluorescence",,1 mM,> 70
COC(=O)[C@]1(O)C[C@@H](O)[C@@H](O)[C@H](OC(=O)/C=C/c2ccc(O)c(O)c2)C1,HDAC8,"enzyme activity, inhibitor",,10 µM,60.5
Cc1occc(=S)c1O,ALOX5,"enzyme activity, inhibitor, fluorescence",,1 mM,> 70
CC1(C)CC[C@]2(C)CC[C@]3(C)C(=CC[C@@H]4[C@@]5(C)CC[C@H](O)C(C)(C)[C@@H]5CC[C@]43C)[C@@H]2C1,HDAC8,"enzyme activity, inhibitor",,10 µM,34.9
COc1ccc(CCCn2ncc3c2nc(N)n2nc(-c4ccco4)nc32)cc1,"Adenosine receptor A3 (Mus musculus, UniProt Q61618)","ligand displacement, radioligand",,"10 µM, cell membranes",6
O=C(c1ccc(F)cc1)N(Cc1ccccc1)C1CCCCC1,OPRM1,ligand displacement,,10 µM,6
O=C(/C=C/c1ccc(O)c(O)c1)O[C@@H]1C[C@](O)(C(=O)O)C[C@@H](O)[C@H]1O,HDAC8,"enzyme activity, inhibitor",,10 µM,58.2
CCCNc1nc2ccccc2n1Cc1ccc(Cl)cc1,HTR1D,cell-free assay,,10 µM,-20.3
COc1cc(Cl)c(C(=O)N[C@@H](CN[C@H]2CC[C@@H](N)CC2)Cc2ccc(C#N)cc2)cc1-c1ccc(CN[C@H](C)c2ccc(C)cc2)o1,"Somatostatin receptor type 4 (SSTR4, Homo sapiens, UniProt P31391)","calcium signal, antagonist",,10 µM,12
COc1cc(NC(C)=O)c(Cl)cc1C(=O)Nc1nccs1,TACR2,cell-free assay,,10 µM,20
CCN(CC)c1ccc(C2Nc3ccc(C(=O)c4ccccc4)cc3NC3=C2C(=O)CC(C)(C)C3)cc1 (stereo not shown),HTR1D,"ligand displacement, radioligand",,10 µM,25
Oc1cccc(Nc2nc(-c3ccc(F)cc3F)cs2)c1,OPRM1,ligand displacement,,10 µM,14.2
O=C1N=C(N2CCCCN2)S/C1=C\c1ccc(F)cc1O,TACR2,"ligand displacement, radioligand",,10 µM,< 10
